Reference: ChEMBL document CHEMBL1125368, “Thiophene systems. 14. Synthesis and antihypertensive activity of novel 7-(cyclic amido)-6-hydroxythieno[3,2-b]pyrans and related compounds as new potassium channel activators” (1992)

What was measured:
Type in all cases: functional
Rattus norvegicus [1] = experiment: The compound was tested for antihypertensive activity measured as maximal change in mean arterial blood pressure(MAP), after oral administration of 20 mg/kg of the compound.
Procedure, shortened: (§1)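 Conscious SHR with an arterial catheter exteriorized at the nape, held in Bollman restraint cages after a 60-min postsurgical recovery. Only rats with MAP >150 mmHg were used. Single oral gavage dose in distilled water (range 0.003-20 mg/kg), pressure monitored continuously for 4 h by transducer. Maximal % change from predrug MAP over 240 min, N ≥ six rats. ED30 from regression over the linear part of the dose-response, with 95% confidence limits.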

Rattus norvegicus [2] = experiment: The compound was tested for antihypertensive activity measured as maximal change in mean arterial blood pressure(MAP), after oral administration of 1 mg/kg of the compound.; procedure, shortened: as §1
Oryctolagus cuniculus [3] = species on record: Oryctolagus cuniculus; experiment: The compound was tested for increase in [86Rb+] efflux in rabbit isolated mesenteric artery over basal rate at a concentration of 1 uM.
Procedure, shortened: (§2)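 Vessel rings from freshly killed rabbits, held on steel wires in physiological buffer at 37 °C gassed with 95% O2/5% CO2. Rings loaded with 86Rb (4-5 μCi/mL) for 3-4 h, then moved in pairs through 4 mL buffer tubes every 10 min. Basal efflux taken over 30-40 min, followed by test compound in about five vials, then compound-free washout for 10-20 min. Efflux aliquots and overnight-digested tissue counted by liquid scintillation.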

Oryctolagus cuniculus [4] = species on record: Oryctolagus cuniculus; experiment: The compound was tested for increase in [86Rb+] efflux in rabbit isolated mesenteric artery over basal rate at a concentration of 10 uM; procedure, shortened: as §2
Oryctolagus cuniculus [5] = species on record: Oryctolagus cuniculus; experiment: The compound was tested for increase in [86Rb+] efflux in rabbit isolated mesenteric artery over basal rate at a concentration of 100 uM; procedure, shortened: as §2
Oryctolagus cuniculus [6] = species on record: Oryctolagus cuniculus; experiment: The compound was tested for increase in [86Rb+] efflux in rabbit isolated mesenteric artery over basal rate at a concentration of 30 uM.; procedure, shortened: as §2
Rattus norvegicus [7] = species on record: Rattus norvegicus; experiment: The compound was tested for 30% reduction in mean arterial blood pressure(MAP); procedure, shortened: as §1
Oryctolagus cuniculus [8] = species on record: Oryctolagus cuniculus; experiment: The compound was tested for increase in [86Rb+] efflux in rabbit isolated mesenteric artery over basal rate at a concentration of 30 uM; procedure, shortened: as §2
Rattus norvegicus [9] = experiment: Maximal change in rat mean arterial blood pressure after 20 mg/kg p.o.; conditions: route oral; procedure, shortened: as §1
Oryctolagus cuniculus [10] = species on record: Oryctolagus cuniculus; experiment: The compound was tested for increase in [86Rb+] efflux in rabbit isolated mesenteric artery over basal rate at a concentration of 3 uM.; procedure, shortened: as §2
Oryctolagus cuniculus [11] = species on record: Oryctolagus cuniculus; experiment: The compound was tested for increase in [86Rb+] efflux in rabbit isolated mesenteric artery over basal rate at a concentration of 10 uM.; procedure, shortened: as §2
Oryctolagus cuniculus [12] = species on record: Oryctolagus cuniculus; experiment: The compound was tested for increase in [86Rb+] efflux in rabbit isolated mesenteric artery over basal rate at a concentration of 100 uM.; procedure, shortened: as §2
Oryctolagus cuniculus [13] = species on record: Oryctolagus cuniculus; experiment: The compound was tested for increase in [86Rb+] efflux in rabbit isolated mesenteric artery over basal rate at a concentration of 3 uM; procedure, shortened: as §2
Oryctolagus cuniculus [14] = species on record: Oryctolagus cuniculus; experiment: The compound was tested for increase in [86Rb+] efflux in rabbit isolated mesenteric artery over basal rate at a concentration of 100 uM( Values in parentheses indicates 95%confidence limits); procedure, shortened: as §2
[15] = Rattus norvegicus, Arterial blood, read-out: ED30

## CC1(C)Oc2cc([N+](=O)[O-])sc2[C@@H](N2CCCCC2=O)[C@@H]1O (relative stereo)
Rattus norvegicus [1]
  Change: -24%

## CC1(C)Oc2cc([N+](=O)[O-])sc2[C@@H](N2CCCCC2=O)[C@@H]1O (stereo in doubt; 40)
Rattus norvegicus [2]; 1 mg/kg
  Change: -19%
Oryctolagus cuniculus [3]
  Increase: 2%
Oryctolagus cuniculus [4]
  Increase: 19%
Oryctolagus cuniculus [5]
  Increase: 19%
Oryctolagus cuniculus [6]
  Increase: 11%
Rattus norvegicus [7]
  ED30: 1.9 mg/kg

## CC(=O)c1cc2c(s1)[C@@H](N1CCCCC1=O)[C@H](O)C(C)(C)O2
Oryctolagus cuniculus [4]
  Increase: 13%
Oryctolagus cuniculus [5]
  Increase: 26%
Oryctolagus cuniculus [8]
  Increase: 38%
Rattus norvegicus [9]
  Change: -67%
Rattus norvegicus [7]; [15]
  ED30: 0.09 mg/kg

## CC1(C)Oc2cc(C(N)=O)sc2[C@@H](N2CCCCC2=O)[C@@H]1O
Oryctolagus cuniculus [4]
  Increase: 73%
Oryctolagus cuniculus [5]
  Increase: 92%
Oryctolagus cuniculus [6]
  Increase: 75%
Rattus norvegicus [9]
  Change: -68%
Rattus norvegicus [7]; [15]
  ED30: 0.2 mg/kg

## CC(=O)c1cc2c(s1)[C@@H](N1CCCC1=O)[C@H](O)C(C)(C)O2
Oryctolagus cuniculus [4]
  Increase: 37%
Oryctolagus cuniculus [5]
  Increase: 57%
Oryctolagus cuniculus [8]
  Increase: 40%
Rattus norvegicus [9]
  Change: -62%
Rattus norvegicus [7]; [15]
  ED30: 0.2 mg/kg

## COC(=O)c1cc2c(s1)[C@@H](N1CCCCC1=O)[C@H](O)C(C)(C)O2
Oryctolagus cuniculus [5]
  Increase: 63%
Oryctolagus cuniculus [6]
  Increase: 51%
Rattus norvegicus [9]
  Change: -37%

## CC1(C)Oc2cc([N+](=O)[O-])sc2[C@@H](N2CCCCC2=O)[C@@H]1O (stereo in doubt; 32)
Oryctolagus cuniculus [10]
  Increase: 41%
Oryctolagus cuniculus [4]
  Increase: 56%
Oryctolagus cuniculus [8]
  Increase: 60%
Rattus norvegicus [9]
  Change: -65%
Rattus norvegicus [7]
  ED30: 0.015 mg/kg

## CC1(C)Oc2ccsc2[C@@H](N2CCCCC2)[C@@H]1O
Oryctolagus cuniculus [5]
  Increase: 0%
Rattus norvegicus [9]
  Change: -6%

## CC1(C)Oc2cc([N+](=O)[O-])sc2[C@@H](N2CCCCC2=O)[C@@H]1O (stereo in doubt; 41)
Rattus norvegicus [2]; 1 mg/kg
  Change: -63%
Oryctolagus cuniculus [11]
  Increase: 80%
Oryctolagus cuniculus [3]
  Increase: 26%
Oryctolagus cuniculus [12]
  Increase: 53%
Oryctolagus cuniculus [13]
  Increase: 66%
Oryctolagus cuniculus [6]
  Increase: 91%
Rattus norvegicus [7]
  ED30: 0.013 mg/kg

## CNC(=O)c1cc2c(s1)[C@@H](N1CCCCC1=O)[C@H](O)C(C)(C)O2.O
Rattus norvegicus [1]
  Change: -29%
Oryctolagus cuniculus [12]
  Increase: 25%

## COC(=O)c1cc2c(s1)[C@@H](N1CCCC1=O)[C@H](O)C(C)(C)O2
Rattus norvegicus [9]
  Change: -31%

## CC1(C)Oc2ccsc2[C@@H](N2CCCC2)[C@@H]1O
Oryctolagus cuniculus [5]
  Increase: 0%
Rattus norvegicus [9]
  Change: -14%

## CC1(C)Oc2cc([N+](=O)[O-])sc2[C@@H](N2CC(=O)NCC2=O)[C@@H]1O
Rattus norvegicus [1]
  Change: -4%
Oryctolagus cuniculus [5]
  Increase: 0%

## CC1(C)C=C(n2ccccc2=O)c2sc([N+](=O)[O-])cc2O1
Rattus norvegicus [9]
  Change: -14%

## CC1(C)Oc2cc([N+](=O)[O-])sc2[C@@H](N2Cc3ccccc3C2=O)[C@@H]1O
Rattus norvegicus [2]
  Change: -58%
Rattus norvegicus [9]
  Change: -61%
Rattus norvegicus [7]; [15]
  ED30: 0.22 mg/kg

## CC1(C)Oc2cc([N+](=O)[O-])sc2[C@@H](N2CCNC2=O)[C@@H]1O
Rattus norvegicus [1]
  Change: -3%

## CC1(C)Oc2cc([N+](=O)[O-])sc2[C@@H](n2ccccc2=O)[C@@H]1O
Rattus norvegicus [2]
  Change: -10%
Rattus norvegicus [1]
  Change: -57%
Oryctolagus cuniculus [8]
  Increase: 0%

## CC1(C)Oc2cc(C(=O)OCc3ccccc3)sc2[C@@H](N2CCCC2=O)[C@@H]1O
Rattus norvegicus [9]
  Change: -14%

## CN(C)C(=O)c1cc2c(s1)[C@@H](N1CCCCC1=O)[C@H](O)C(C)(C)O2
Rattus norvegicus [2]
  Change: -7%
Rattus norvegicus [1]
  Change: -63%
Oryctolagus cuniculus [5]
  Increase: 32%

## CC1(C)Oc2cc(C#N)sc2[C@@H](N2CCCC2=O)[C@@H]1O
Rattus norvegicus [9]
  Change: -67%
Rattus norvegicus [7]; [15]
  ED30: 0.07 mg/kg

## CC1(C)Oc2ccsc2[C@@H](N2CCCCCC2=O)[C@@H]1O
Rattus norvegicus [1]
  Change: -12%
Oryctolagus cuniculus [5]
  Increase: 0%

## CC1(C)Oc2cc(Br)sc2[C@@H](N2CCCC2=O)[C@@H]1O
Rattus norvegicus [2]
  Change: -3%
Oryctolagus cuniculus [4]
  Increase: 65%
Oryctolagus cuniculus [5]
  Increase: 90%
Oryctolagus cuniculus [8]
  Increase: 64%
Rattus norvegicus [9]
  Change: -43%

## CC1(C)Oc2cc([N+](=O)[O-])sc2[C@@H](N2CCCNC2=O)[C@@H]1O
Rattus norvegicus [1]
  Change: -7%

## CC1(C)C=C(N2CCCCC2)c2sc([N+](=O)[O-])cc2O1
Rattus norvegicus [9]
  Change: -17%

## CC1(C)Oc2cc(Br)sc2[C@@H](N2CCCCC2=O)[C@@H]1O
Oryctolagus cuniculus [8]
  Increase: 42%
Rattus norvegicus [9]
  Change: -64%

## CC1(C)Oc2cc([N+](=O)[O-])sc2[C@@H](N2CCCC2=O)[C@@H]1O
Oryctolagus cuniculus [11]
  Increase: 67%
Oryctolagus cuniculus [3]
  Increase: 48%
Oryctolagus cuniculus [5]
  Increase: 114%
Oryctolagus cuniculus [6]
  Increase: 110%
Rattus norvegicus [9]
  Change: -60%
Rattus norvegicus [7]; [15]
  ED30: 0.19 mg/kg

## CC1(C)Oc2cc(C(=O)O)sc2[C@@H](N2CCCCC2=O)[C@@H]1O
Rattus norvegicus [1]
  Change: -9%

## CC1(C)Oc2ccsc2[C@@H](N2CCCC2=O)[C@@H]1O
Oryctolagus cuniculus [4]
  Increase: 0%
Oryctolagus cuniculus [5]
  Increase: 25%
Oryctolagus cuniculus [6]
  Increase: 8%
Rattus norvegicus [9]
  Change: -55%
Rattus norvegicus [7]; [15]
  ED30: 5.03 mg/kg

## Cc1cc2c(s1)[C@@H](N1CCCC1=O)[C@H](O)C(C)(C)O2
Rattus norvegicus [9]
  Change: -28%

## CC1(C)Oc2cc(C(=O)c3ccccc3)sc2[C@@H](N2CCCC2=O)[C@@H]1O
Rattus norvegicus [2]
  Change: -4%
Oryctolagus cuniculus [4]
  Increase: 0%
Oryctolagus cuniculus [5]
  Increase: 58%
Oryctolagus cuniculus [6]
  Increase: 33%
Rattus norvegicus [9]
  Change: -50%

## CC1(C)Oc2ccc(C#N)cc2[C@@H](N2CCCC2=O)[C@@H]1O [LEVCROMAKALIM]
Oryctolagus cuniculus [4]
  Increase: 46%
Oryctolagus cuniculus [14]
  Increase: 104%
Oryctolagus cuniculus [13]
  Increase: 41%
Oryctolagus cuniculus [8]
  Increase: 73%
Rattus norvegicus [7]; [15]
  ED30: 0.19 mg/kg

## CC1(C)Oc2cc([N+](=O)[O-])sc2[C@@H](N2CCCCCC2=O)[C@@H]1O
Rattus norvegicus [1]
  Change: -34%
Oryctolagus cuniculus [8]
  Increase: 25%

## CC1(C)Oc2cc(C#N)sc2[C@@H](N2CCCCC2=O)[C@@H]1O
Rattus norvegicus [1]
  Change: -66%
Oryctolagus cuniculus [5]
  Increase: 0%
Oryctolagus cuniculus [6]
  Increase: 11%
Rattus norvegicus [7]; [15]
  ED30: 0.03 mg/kg

## CC1(C)Oc2ccsc2[C@@H](N2CCCCC2=O)[C@@H]1O
Oryctolagus cuniculus [4]
  Increase: 7%
Oryctolagus cuniculus [5]
  Increase: 40%
Oryctolagus cuniculus [6]
  Increase: 26%
Rattus norvegicus [9]
  Change: -53%

## CC1(C)Oc2cc(C(=O)C(F)(F)F)sc2[C@@H](N2CCCC2=O)[C@@H]1O
Rattus norvegicus [2]
  Change: -55%
Rattus norvegicus [9]
  Change: -68%

## CC1(C)C=C(n2ccccc2=O)c2cc(C#N)ccc2O1 [BIMAKALIM]
Rattus norvegicus [7]; [15]
  ED30: 0.01 mg/kg

## CC1(C)C=C(N2CCCCC2=O)c2sc([N+](=O)[O-])cc2O1
Rattus norvegicus [9]
  Change: -5%
